Rows were chosen to be rich in hits. Some 2.5% of all compounds tested hit in one or more screens of this group.
HIV Env fusion: inhibitors of HIV-1 Env-driven cell-cell fusion, primary screen, HeLa-JRFL effector, CEM21 target cells, luciferase; 360,000 tested, 1.1% active; inhibition, % at 12.3 µM;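 active means mean replicate inhibition score of at least 50 and every replicate individually at or above 50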;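 further: 0% = plate neutral controls and 100% = maraviroc near 300 nM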
N-glyco inh: increase of ERlucT glycosylation luciferase signal, primary screen, N-linked glycosylation inhibitor project, D54 ERlucT cells, luminescence, set 2. reporter increase, % at 12.5 µM. D54 ERlucT glycosylation luciferase reporter, 24 h; percent of 100 nM tunicamycin response. AID 588692, 2011. 360,000 tested, 0.23% active;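 active means mean luciferase reporter signal, scaled so untreated is 0 and the glycosylation-blocking control 100, at or above a set limit in every replicate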;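 further: luciferase carries N-glycosylation sites so blocking glycosylation raises the light; 0% = median of neutral control wells and 100% = median of 100 nM tunicamycin wells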
EWS-Fli block: EWS/Fli-driven NR0B1 reporter inhibitors, primary screen, A673 cells, NR0B1 luciferase, luminescence, MLPCN library; viability-normalised; inhibition, % at 12.6 µM; 350,000 tested, 0.67% active; AID 651661, 2012;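 active means mean inhibition of at least 50% after viability correction, with every replicate also passing that limit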;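 further: firefly luciferase signal divided by Alamar Blue viability fluorescence both relative to DMSO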
PAX8 reporter: inhibitors of PAX8-driven TPO luciferase reporter, primary screen, RMG-I cells, single concentration | SteadyGlo, 24 h | inhibition, % at 12.6 µM | 360,000 tested, 1.2% active | AID 652154, 2013;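 active means mean replicate inhibition at least 60% with every replicate also reaching 60%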;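 further: luciferase light reporting Pax8 driven TPO promoter activity; plate controls were median of neutral control wells for no effect and mitoxantrone controls for full effect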
AF4-AF9 inh: inhibitors of AF4 peptide binding to AF9, primary screen, biochemical, AlphaScreen, biotin-AF4 peptide, FLAG-AF9, single point; Protein AF-9 (Homo sapiens), P42568; inhibition, % at 10 µM; AID 651704, 2012; 350,000 tested, 0.47% active;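 active means every replicate reaching a set inhibition limit, whatever the replicate mean, cut at about 25% in these data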;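 further: 0% = plate neutral control median and 100% = total signal loss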
Target sequence (P42568 whole entry, looked up): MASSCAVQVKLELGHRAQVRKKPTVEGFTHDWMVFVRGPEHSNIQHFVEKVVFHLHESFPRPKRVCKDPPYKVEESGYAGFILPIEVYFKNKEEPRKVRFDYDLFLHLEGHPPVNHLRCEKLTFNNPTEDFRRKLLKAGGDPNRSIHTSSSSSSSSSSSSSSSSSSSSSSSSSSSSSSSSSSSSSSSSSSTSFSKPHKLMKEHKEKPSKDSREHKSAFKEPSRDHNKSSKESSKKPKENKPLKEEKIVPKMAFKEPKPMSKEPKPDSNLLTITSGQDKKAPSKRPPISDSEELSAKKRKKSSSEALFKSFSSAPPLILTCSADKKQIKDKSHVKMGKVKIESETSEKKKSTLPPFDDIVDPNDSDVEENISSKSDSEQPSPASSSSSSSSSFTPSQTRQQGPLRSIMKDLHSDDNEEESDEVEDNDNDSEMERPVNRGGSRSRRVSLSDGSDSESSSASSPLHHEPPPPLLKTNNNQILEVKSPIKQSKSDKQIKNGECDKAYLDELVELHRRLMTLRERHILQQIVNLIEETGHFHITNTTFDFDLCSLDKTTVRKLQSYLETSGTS
FN deposition inh: inhibitors of fibronectin matrix deposition, primary screen, AH1F cells, Alexa488-fibronectin fluorescence, plate reader. 350,000 tested, 0.086% active. inhibition, % at 12.6 µM. AH1F fibroblasts, overnight;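 active means mean inhibition across replicates of 30% or more, regardless of how many single replicates reach that level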;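 further: positive control wells lacked labelled fibronectin entirely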
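Measured by – fluorescence 485/525 nm · System – AH1F fibroblast monolayer, labelled fibronectin deposition · Amount – 10000 cells per well · Buffer or medium – serum-reduced DMEM (2% serum) · Doses – single dose, pinned · Also added – fluorescent fibronectin at 24 nM final · Schedule – 1 h cell attachment, overnight exposure to compound and label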
DNA binding: DNA binders by acridine orange displacement, dose response, counter-screen for EWS/Fli inhibitor project, biochemical, fluorescence polarization, cherry-pick; 640 tested, 2% active; salmon sperm DNA acridine orange fluorescence polarization; AC35, µM (series often up to 68 µM), inactives show at the highest dose activity change, negative = DNA binding; shares compounds with EWS-Fli block;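 active means fitted curve reaches a 35% signal fall AC35 below twice the sample's top valid tested dose, actives reach about 48 µM in these data; inactive means the rest, including activity in the rising direction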;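 further: lower polarization ratio signals compound binding to DNA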
The depositor's hits bear a star; ! = repeats disagree; [ ] = dose if it differs, or a comment.

How did CN(C)CCNC(=O)c1cccc(-c2cnc3c(NC=O)cc(-c4cccc(F)c4)cn23)c1 do in these assays?
HIV Env fusion: -19; N-glyco inh: -12; EWS-Fli block: 43; PAX8 reporter: 22; AF4-AF9 inh: 7; FN deposition inh: 8

Results for CC(C)(C)c1ccc(Oc2ccc(NC(=O)c3ccccc3C(=O)O)cn2)cc1 ?
HIV Env fusion: 24; N-glyco inh: 2; EWS-Fli block: 63*; PAX8 reporter: 14; AF4-AF9 inh: 1; FN deposition inh: -3; DNA binding: 2%

How did Cc1nnc(Sc2cc(NCCO)c([N+](=O)[O-])c3nonc23)s1 do in these assays?
HIV Env fusion: 0; N-glyco inh: 10; EWS-Fli block: 1; PAX8 reporter: 30; AF4-AF9 inh: 9; FN deposition inh: -19

Results for CC(C)[C@@H]1COCc2cn(nn2)CC[C@H](C)C(=O)N1 ?
HIV Env fusion: -30[16.7 µM]; EWS-Fli block: 2; PAX8 reporter: -9; AF4-AF9 inh: -13; FN deposition inh: 0

How did O=C1/C(=C/c2cccc([N+](=O)[O-])c2)CCc2ccccc21 do in these assays?
HIV Env fusion: -15; N-glyco inh: 12; PAX8 reporter: -21; FN deposition inh: 2

Results for O=C(NCc1ccc(F)cc1)N1[C@H]2CC[C@@H]1C=C(c1ccc(F)cc1OCc1ccccc1)C2 ?
N-glyco inh: 4; EWS-Fli block: 54*; PAX8 reporter: -22; AF4-AF9 inh: 1; FN deposition inh: 2; DNA binding: -9%

Results for Cc1ccc2oc(/N=C(\N)NC(=O)C(C)(C)C)nc2c1 ?
HIV Env fusion: 1; N-glyco inh: -19; EWS-Fli block: 85*; PAX8 reporter: 29; AF4-AF9 inh: -3; FN deposition inh: -8; DNA binding: -6%

How did COc1cc2c(c(OC)c1OC)C(c1ccc3c(c1)OCO3)CC(=O)O2 (stereo not drawn) do in these assays?
HIV Env fusion: -8; N-glyco inh: 3; EWS-Fli block: 7; PAX8 reporter: -10; AF4-AF9 inh: 2; FN deposition inh: 13

What do the screens show for `COc1cc(/C=N\Nc2nc(-c3ccc(C)cc3)c(NC(C)=O)s2)ccc1O`?
HIV Env fusion: 4; N-glyco inh: -2; EWS-Fli block: 54*; PAX8 reporter: 5; AF4-AF9 inh: 1; FN deposition inh: -2; DNA binding: -11%

How did COC(=O)C[C@@H]1CC[C@H]2[C@H](COc3ccc(NC(=O)Nc4cccc(C#N)c4)cc3C(=O)N2C)O1 do in these assays?
EWS-Fli block: 34; PAX8 reporter: 4; AF4-AF9 inh: 3; FN deposition inh: 2

How did C[C@H]1CN([C@@H](C)CO)C(=O)c2cc(NS(=O)(=O)c3ccc(Cl)cc3)ccc2O[C@H]1CN(C)Cc1ccc(C(=O)Nc2ccccc2N)cc1 do in these assays?
HIV Env fusion: -82[16.7 µM]; EWS-Fli block: 61*; PAX8 reporter: 4; AF4-AF9 inh: -30; DNA binding: -12%

How did CCOc1ccc(N=C2C(=O)Nc3ccc(C)c(Br)c32)cc1 do in these assays?
HIV Env fusion: -1; N-glyco inh: 1; EWS-Fli block: 52*; PAX8 reporter: 2; AF4-AF9 inh: 14; FN deposition inh: -13; DNA binding: -8%

What do the screens show for `Cc1ccc(Nc2nc(-c3ccc(F)cc3)cs2)nc1`?
HIV Env fusion: -174; N-glyco inh: -8; EWS-Fli block: -97; PAX8 reporter: -100; AF4-AF9 inh: -2; FN deposition inh: -1

What do the screens show for `COc1ccc(C(C(=O)NC2CCCCC2)N(C(=O)CCl)c2ccc(OC)cc2)cc1` (stereo not drawn)?
N-glyco inh: 10
